Measured values published in ChEMBL document CHEMBL1131099, “Biologically active oligodeoxyribonucleotides. 5. 5'-End-substituted d(TGGGAG) possesses anti-human immunodeficiency virus type 1 activity by forming a G-quadruplex structure” (J Med Chem, 1998).

What was measured:
MT4 [1] = experiment: In vitro inhibitory activity for cytopathicities induced by HIV-1III B against MT-4 cells.; type: functional, cell-based; settings: Homo sapiens
Outline: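 Exponentially growing MT-4 cells were pelleted (140g, 5 min), infected in a small volume of RPMI-1640 with 100 TCID50 HIV-1 IIIB for 1 h, washed, and plated at 2.5 × 10⁴ cells/well with serial oligonucleotide dilutions. Viability was read by MTT at day 6. IC50 was taken from dose-response curves, as the mean of duplicate or quadruplicate ± SD.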

MT4 [2] = experiment: Cytotoxicity was measured against MT-4 cells using MTT assay.; type: functional; settings: Homo sapiens

SMILES | IC50 (MT4 [1]) [µM] | CC50 (MT4 [2]) [µM]
Cc1cn([C@H]2C[C@H](OP(=O)(O)OC[C@H]3O[C@@H](n4cnc5c(=O)[nH]c(N)nc54)C[C@@H]3OP(=O)(O)OC[C@H]3O[C@@H](n4cc(C)c(=O)[nH]c4=O)C[C@@H]3OP(=O)(O)OC[C@H]3O[C@@H](n4cnc5c(=O)[nH]c(N)nc54)C[C@@H]3OP(=O)(O)OC[C@H]3O[C@@H](n4cnc5c(N)ncnc54)C[C@@H]3OP(=O)(O)OC[C@H]3O[C@@H](n4cnc5c(=O)[nH]c(N)nc54)C[C@@H]3O)[C@@H](COCc3ccc(OCc4ccccc4)c(OCc4ccccc4)c3)O2)c(=O)[nH]c1=O | > 24 | > 24
Cc1cn([C@H]2C[C@H](OP(=O)(O)OC[C@H]3O[C@@H](n4cnc5c(O)nc(N)nc54)C[C@@H]3OP(=O)(O)OC[C@H]3O[C@@H](n4cnc5c(O)nc(N)nc54)C[C@@H]3OP(=O)(O)OC[C@H]3O[C@@H](n4cnc5c(O)nc(N)nc54)C[C@@H]3OP(=O)(O)OC[C@H]3O[C@@H](n4cnc5c(N)ncnc54)C[C@@H]3O)[C@@H](COCc3ccc(OCc4ccccc4)c(OCc4ccccc4)c3)O2)c(=O)[nH]c1=O | 1.9 | > 40
Cc1cn([C@H]2C[C@H](OP(=O)(O)OC[C@H]3O[C@@H](n4cnc5c(=O)[nH]c(N)nc54)C[C@@H]3OP(=O)(O)OC[C@H]3O[C@@H](n4cnc5c(=O)[nH]c(N)nc54)C[C@@H]3OP(=O)(O)OC[C@H]3O[C@@H](n4cnc5c(=O)[nH]c(N)nc54)C[C@@H]3OP(=O)(O)OC[C@H]3O[C@@H](n4cnc5c(N)ncnc54)C[C@@H]3OP(=O)(O)OC[C@H]3O[C@@H](n4cnc5c(=O)[nH]c(N)nc54)C[C@@H]3O)[C@@H](CO)O2)c(=O)[nH]c1=O | > 40 | > 40
Cc1cn([C@H]2C[C@H](OP(=O)(O)OC[C@H]3O[C@@H](n4cnc5c(=O)[nH]c(N)nc54)C[C@@H]3OP(=O)(O)OC[C@H]3O[C@@H](n4cnc5c(=O)[nH]c(N)nc54)C[C@@H]3OP(=O)(O)OC[C@H]3O[C@@H](n4cnc5c(=O)[nH]c(N)nc54)C[C@@H]3OP(=O)(O)OC[C@H]3O[C@@H](n4cnc5c(N)ncnc54)C[C@@H]3OP(=O)(O)OC[C@H]3O[C@@H](n4cnc5c(=O)[nH]c(N)nc54)C[C@@H]3O)[C@@H](CO[Si](c3ccccc3)(c3ccccc3)C(C)(C)C)O2)c(=O)[nH]c1=O | 0.88 | > 40
